Experimental data reported in ChEMBL document CHEMBL3627689, “Structural design, synthesis and pharmacological evaluation of 4-thiazolidinones against Trypanosoma cruzi” (Bioorg Med Chem, 2015).
Activity calls are given as the source filed them. The calls are words filed in the database; no cut-off is given here.

Legend:
[1] = target: Cruzipain (Trypanosoma cruzi) (UniProt P25779); test: Competitive inhibition of Trypanosoma cruzi Cruzain using Z-FR-AMC as substrate at 100 uM preincubated for 10 mins followed by substrate addition measured every 12 secs for 5 mins by fluorescence assay relative to control
[2] = Cytotoxicity against mouse J774 cells assessed as cell viability after 72 hrs by Alamar Blue assay; assay type: cell-based
Outline: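 J774 macrophages were plated at 5 × 10⁴ cells/mL in RPMI + 10% FBS with gentamycin and grown 24 h at 37 °C, 5% CO₂. Compounds in DMSO (final <1%) were added at six concentrations (0.41–100 µM) in triplicate for 72 h. Viability was read by AlamarBlue at 570/600 nm after 6 h. CC50 came from three independent experiments, with gentian violet as positive control.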

Trypanosoma cruzi [3] = test: Antiparasitic activity against bloodstream trypomastigote stage of Trypanosoma cruzi Y assessed as parasite viability after 24 hrs by Neubauer chamber analysis; assay type: functional, organism-based
Outline: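 Y strain bloodstream trypomastigotes were harvested from infected LLC-MK2 cell supernatants. They were exposed to compounds at five concentrations for 24 h at 37 °C, 5% CO₂. Viable parasites were counted in a Neubauer chamber by motility. Inhibition was calculated relative to untreated cultures, and IC50 was derived by non-linear regression.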

[4] = Selectivity index, ratio of CC50 for mouse J774 cells to IC50 for bloodstream trypomastigote stage of Trypanosoma cruzi Y
Trypanosoma cruzi [5] = test: Antiparasitic activity against bloodstream trypomastigote stage of Trypanosoma cruzi Y infected in BALB/c mouse assessed as increase in survival rate by measuring mortality at 100 mg/kg, po qd administered for 5 days measured until 30 days; assay type: functional, organism-based
Outline: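 Female BALB/c mice (6 per group) were infected with 10⁴ Y strain trypomastigotes. From day 5 post-infection they received 100 mg/kg orally once daily for 5 days. Controls were vehicle (untreated infected) and benznidazole 100 mg/kg. Survival was followed for 30 days after infection in one experiment.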

Trypanosoma cruzi [6] = test: Antiparasitic activity against amastigote stage of Trypanosoma cruzi Y in BALB/c mouse macrophages assessed as decrease in number of infected cells at 50 uM incubated for 6 hrs by Giemsa staining-based optical microscopic analysis; assay type: functional, organism-based
Outline: (§1)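 Thioglycolate-elicited peritoneal macrophages from BALB/c mice, 2 × 10⁵ cells/well on coverslips in RPMI + 10% FBS for 24 h, then infected with Y strain trypomastigotes (10 per macrophage) for 2 h. Free parasites washed off. Compounds added at 50 µM for 6 h, medium replaced, 3 days further culture. Methanol fixation, Giemsa staining, 100 cells counted per slide. Triplicate, two independent experiments.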

Mus musculus = test: Toxicity in BALB/c mouse infected with bloodstream trypomastigote stage of Trypanosoma cruzi Y assessed as body weight loss at 100 mg/kg, po qd administered for 5 days; assay type: organism-based; details: in vivo, 120 h
Trypanosoma cruzi [7] = test: Antiparasitic activity against bloodstream trypomastigote stage of Trypanosoma cruzi Y infected in BALB/c mouse assessed as reduction of parasitemia at 100 mg/kg, po qd administered for 5 days measured on day 12 post infection relative to vehicle-treated control; assay type: functional; parameters: scale not given: the % may be the effect or the level left
Outline: (§2)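 Female BALB/c mice (6 per group, randomized) were infected with 10⁴ Y strain trypomastigotes. They were dosed orally at 100 mg/kg once daily for 5 days starting day 5 post-infection. Parasitemia was counted as trypomastigotes in fresh blood. Reduction = (vehicle mean − treated mean)/vehicle mean × 100%.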

Trypanosoma cruzi [8] = test: Antiparasitic activity against bloodstream trypomastigote stage of Trypanosoma cruzi Y infected in BALB/c mouse assessed as reduction of parasitemia at 100 mg/kg, po qd administered for 5 days measured on day 10 post infection relative to vehicle-treated control; assay type: functional; parameters: scale not given: the % may be the effect or the level left
Outline: as §2

Trypanosoma cruzi [9] = test: Antiparasitic activity against amastigote stage of Trypanosoma cruzi Y in BALB/c mouse macrophages assessed as decrease in number of intracellular amastigotes at 50 uM incubated for 6 hrs by Giemsa staining-based optical microscopic analysis; assay type: functional, organism-based
Outline: as §1

Trypanosoma cruzi [10] = test: Potency index, ratio of benznidazole IC50 to compound IC50 for bloodstream trypomastigote stage of Trypanosoma cruzi Y; assay type: functional
Trypanosoma cruzi [11] = test: Potency index, ratio of benznidazole IC50 to compound IC50 for amastigote stage of Trypanosoma cruzi Y in BALB/c mouse macrophages; assay type: functional
Trypanosoma cruzi [12] = test: Antiparasitic activity against amastigote stage of Trypanosoma cruzi Y in BALB/c mouse macrophages assessed as decrease in number of intracellular amastigotes incubated for 6 hrs by Giemsa staining-based optical microscopic analysis; assay type: functional, organism-based
Outline: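 Peritoneal BALB/c macrophages (thioglycolate-elicited) were infected with Y strain trypomastigotes at 10:1 for 2 h and washed. Compounds at five concentrations (1–50 µM) were applied for 6 h, followed by fresh medium and 3 days of culture. Amastigotes per 100 macrophages were counted after Giemsa staining.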

Leishmania = test: Antiparasitic activity against Leishmania; assay type: functional

Cruzipain (Trypanosoma cruzi), sequence (P25779 123-467 limits assumed): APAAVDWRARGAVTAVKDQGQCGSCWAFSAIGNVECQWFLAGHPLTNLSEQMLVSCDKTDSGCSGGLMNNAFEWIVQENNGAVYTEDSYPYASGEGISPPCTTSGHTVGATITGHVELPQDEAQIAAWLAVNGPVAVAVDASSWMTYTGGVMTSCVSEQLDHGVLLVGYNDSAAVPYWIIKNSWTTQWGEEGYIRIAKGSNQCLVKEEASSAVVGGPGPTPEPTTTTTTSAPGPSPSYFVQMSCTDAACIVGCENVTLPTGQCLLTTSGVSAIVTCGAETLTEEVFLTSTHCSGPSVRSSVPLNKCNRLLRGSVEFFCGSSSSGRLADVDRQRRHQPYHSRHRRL

| SMILES | inhibition [1] | CC50 at 72 h [2] | IC50 (Trypanosoma cruzi [3]) | Ratio CC50/IC50 [4] | other results |
| --- | --- | --- | --- | --- | --- |
| C/C(=N\N=C1\SC(C)C(=O)N1C)c1ccc(Cl)c(Cl)c1 (stereo unspecified) | 32% | > 100 µM | > 50 µM |  |  |
| C/C(=N\N=C1\SC(c2ccccc2)C(=O)N1c1ccccc1)c1ccc(Cl)c(Cl)c1 (stereo unspecified) | 27% | 27.1 µM | 17.7 µM | 1.5 |  |
| C/C(=N\N=C1/NC(=O)C(C(C)C)S1)c1ccc(Cl)c(Cl)c1 (stereo unspecified) | 49% | > 100 µM | 16.9 µM | >5.9 |  |
| C/C(=N\N=C1\SC(C(C)C)C(=O)N1C)c1ccc(Cl)c(Cl)c1 (stereo unspecified) | 38% | > 100 µM | > 50 µM |  |  |
| O=C(Cn1ccnc1[N+](=O)[O-])NCc1ccccc1 [BENZNIDAZOLE] |  | > 100 µM | 10.6 µM | >9.4 | Activity (Trypanosoma cruzi [5]): Active; Activity (Trypanosoma cruzi [6]): Active; Activity (Mus musculus): Non-toxic; Activity (Trypanosoma cruzi [7]): >99%; Activity (Trypanosoma cruzi [8]): >99%; Activity (Trypanosoma cruzi [9]): Active |
| C/C(=N\NC(=S)Nc1ccccc1)c1ccc(Cl)c(Cl)c1 | 0% | > 100 µM | > 50 µM |  |  |
| CNC(=S)N/N=C(\C)c1ccc(Cl)c(Cl)c1 | 28% | > 100 µM | 11.2 µM |  |  |
| CCC1S/C(=N/N=C(\C)c2ccc(Cl)c(Cl)c2)NC1=O (stereo unspecified) | 49% | 76.7 µM | > 50 µM |  |  |
| C/C(=N\N=C(\N)S)c1ccc(Cl)c(Cl)c1 | 85% | 13.4 µM | 7.1 µM | 1.7 |  |
| C/C(=N\N=C1\SC(C)C(=O)N1c1ccccc1)c1ccc(Cl)c(Cl)c1 (stereo unspecified) | 43% | 26.1 µM | 4.2 µM | 6 | Activity (Trypanosoma cruzi [6]): Active; Ratio IC50 (Trypanosoma cruzi [10]): 2; Ratio IC50 (Trypanosoma cruzi [11]): 2; Activity (Trypanosoma cruzi [9]): Active; IC50 (Trypanosoma cruzi [12]): 5.9 µM |
| O=C(N[C@@H](Cn1ccnc1)c1ccc(Cl)cc1Cl)c1ccc(-c2nnc(-c3ccccc3)o2)cc1 |  |  |  |  | Activity (Leishmania): 60% |
